# Publication PMC2785155 (The Journal of Biological Chemistry, 2009)
# Key:
# [1] = target: T1, SufBC (Thermotoga maritima, UniProt Q9X188); test: stopped-flow ADP dissociation trapped by MDCC-ParM; type: binding; conditions: 50 mM Tris-HCl pH 7.5, 100 mM KCl, 5 mM MgCl2, 2 mM dithiothreitol, 20 °C
# T1 sequence (Q9X188 1-246): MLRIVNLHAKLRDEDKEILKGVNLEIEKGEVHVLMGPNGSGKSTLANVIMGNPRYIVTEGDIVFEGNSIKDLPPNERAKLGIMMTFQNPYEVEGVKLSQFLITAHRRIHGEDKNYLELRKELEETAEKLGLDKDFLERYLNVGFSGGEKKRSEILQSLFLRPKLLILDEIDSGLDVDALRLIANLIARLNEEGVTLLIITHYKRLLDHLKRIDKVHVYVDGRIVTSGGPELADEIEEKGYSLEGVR
# T1 sequence (Q9X189 1-464 partner): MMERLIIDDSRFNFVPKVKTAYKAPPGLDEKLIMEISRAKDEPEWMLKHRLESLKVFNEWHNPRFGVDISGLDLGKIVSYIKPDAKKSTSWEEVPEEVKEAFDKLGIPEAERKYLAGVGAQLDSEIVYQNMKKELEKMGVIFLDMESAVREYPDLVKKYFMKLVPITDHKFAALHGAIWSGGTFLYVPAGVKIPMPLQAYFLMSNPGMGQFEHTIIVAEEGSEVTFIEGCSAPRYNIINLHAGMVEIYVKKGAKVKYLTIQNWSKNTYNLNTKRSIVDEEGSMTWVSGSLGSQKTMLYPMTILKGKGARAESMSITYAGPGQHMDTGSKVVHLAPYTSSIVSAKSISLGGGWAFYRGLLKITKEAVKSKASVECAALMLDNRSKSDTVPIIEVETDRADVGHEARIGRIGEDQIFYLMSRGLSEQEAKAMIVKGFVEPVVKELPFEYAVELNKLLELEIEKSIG
# Outline: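 SufBC (13 μM) was preincubated with 4 μM ADP in one stopped-flow syringe. It was rapidly mixed with 80 or 160 μM MDCC-ParM ADP sensor, which traps ADP released from SufBC. ADP dissociation was read from the change in MDCC fluorescence over time.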
# [2] = target: T1, SufBC; conditions: 50 mM Tris-HCl pH 7.5, 100 mM KCl, 5 mM MgCl2, 2 mM dithiothreitol, 20 °C
Structure (SMILES),rate constant (ADP dissociation) [1] [s⁻¹],"single-turnover stopped-flow, MDCC-PBP and MDCC-ParM sensors [2]"
Nc1ncnc2c1ncn2[C@@H]1O[C@H](COP(=O)(O)OP(=O)(O)O)[C@@H](O)[C@H]1O [ADP],0.046,–
Nc1ncnc2c1ncn2[C@@H]1O[C@H](COP(=O)(O)OP(=O)(O)OP(=O)(O)O)[C@@H](O)[C@H]1O [ATP],–,study ADP and Pi release during a single turnover of ATP hydrolysis by SufBC
